In ChEMBL document CHEMBL1155970, “Synthesis and biological evaluation of quinic acid derivatives as anti-inflammatory agents” (Bioorg Med Chem Lett, 2009):
Calls of active or inactive are those of the source. The calls are words filed in the database; no cut-off is given here.

How the values were obtained:
[1] = test system: Radical scavenging activity; test: Antioxidant activity assessed as DPPH radical scavenging activity by UV-visible spectrophotometry; assay type: functional
In short: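 DPPH stock at 0.625 mM in 50% acetone, stored at 4 °C in the dark; diluted daily to a 0.208 mM working solution. Samples in 50% acetone were mixed 1:1 with working DPPH, giving 0.104 mM DPPH initially. Mixtures were vortexed and read immediately at 515 nm against a 50% acetone blank, and remaining DPPH was calculated.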

A549 [2] = test: Inhibition of human NF-kappaB in TNF-alpha-stimulated A549 cells assessed as secreted alkaline phosphatase level at 1 uM after 18 hrs; assay type: cell-based
In short: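 The A549 NF-κB–SEAP reporter line was given TNF-α (10 ng/mL) plus compound at a single concentration, with dexamethasone as positive control. Supernatant SEAP was read 18 h later by chemiluminescence. Results are expressed as % inhibition relative to TNF-α alone, mean ± standard deviation, n = 3.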

[3] = Inhibition of human NF-kappaB in TNF-alpha-stimulated A549 cells assessed as secreted alkaline phosphatase level after 18 hrs; assay type: cell-based; details: A549, 18 h
In short: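 Type II-like A549 cells stably carrying an NF-κB response element–SEAP reporter were plated overnight at 6 × 10⁴ cells/well. They were then stimulated with human recombinant TNF-α (10 ng/mL) together with compound. After 18 h, supernatant SEAP was measured by chemiluminescence and normalized to lysate total protein (BCA). IC50 came from dose–response curves, n = 3 separate experiments.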

A549 [4] = test: Cytotoxicity against human A549 cells after 2 hrs by MTS assay; assay type: cell-based; details: a549, 18 h, in the assay text read “18 hrs” for “2 hrs”
In short: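 A549SN cells were plated at 1 × 10⁴ per well and held 24 h at 37 °C, then treated in duplicate for 18 h alongside vehicle and medium-only controls. Viability was read by MTS: formazan absorbance at 490 nm after 2 h, with the media-only background subtracted.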

Structure (SMILES) | Activity [1] | Activity (A549 [2]) | IC50 [3] [nM] | Activity (A549 [4])
CCCNC(=O)[C@]1(O)C[C@@H](O)[C@@H](O)[C@H](O)C1 | inactive | Active | 2830 | Not Active
CC(C)(C)OC(=O)NCCNC(=O)[C@]1(O)C[C@@H](O)[C@@H](O)[C@H](O)C1 |  | Active |  | 
NCCNC(=O)[C@]1(O)C[C@@H](O)[C@@H](O)[C@H](O)C1 |  | Active |  | 
O=C(O)/C=C/c1ccc(O)c(O)c1 | Active |  |  | 
O=C(O)[C@]1(O)C[C@@H](O)[C@@H](O)[C@H](O)C1 [QUINIC ACID] | inactive |  |  | Not Active
O=C(/C=C/c1ccc(O)c(O)c1)O[C@@H]1C[C@](O)(C(=O)O)C[C@@H](O)[C@H]1O | Active |  |  | 
CC(C)NC(=O)[C@]1(O)C[C@@H](O)[C@@H](O)[C@H](O)C1 |  | Active |  | 
CC(=O)O[C@@H]1C[C@](OC(C)=O)(C(=O)O)C[C@@H](OC(C)=O)[C@H]1OC(C)=O |  | inactive |  | 
O=C1O[C@H]([C@@H](O)CO)C(O)=C1O | Active |  |  | 
